Experimental data of several laboratories.

The IC50 of `Cc1ccc(S(=O)(=O)NC(=O)c2cc3ccccc3n2Cc2ccc(C3CC3)c3ccccc23)cc1` is reported as 2.61 µM (mouse BMDM; IL-1β release, inhibitor, ELISA; LPS-stimulated).
For `Cc1nc(Nc2ncc(C(=O)Nc3c(C)cccc3Cl)s2)cc(N2CC[C@H](O)C2)n1`, the IC50 was > 10 µM (P3HR-1; cell growth or viability, ATP luminescence; 72 h).
The IC50 of `Nc1ccccc1NC(=O)c1ccc(Cn2cnc3c(Nc4ccc(Cl)cc4)ncnc32)cc1` is reported as 13 µM (HEL; cell growth or viability, MTT; 72 h).
`OCc1ccc(-c2nn(Cc3ccccc3)c3ccccc23)o1` has an IC50 of > 46 µM (CC-LP-1; cell growth or viability, ATP luminescence).
With `O=C(NO)c1ccc(Cn2cnc3c(Nc4ccc(F)c(Cl)c4)ncnc32)cc1` the IC50 was 2.34 µM (NB-4; cell growth or viability, MTT; 72 h).
With `C#Cc1cccc(Nc2ncnc3cc(OCCOC)c(OCCOC)cc23)c1` the IC50 was > 20 µM (BGC-823; cell growth or viability, MTT; 48 h).
`OCc1ccc(-c2nn(Cc3cccnc3)c3cccnc23)o1` has an IC50 of > 46 µM (CC-LP-1; cell growth or viability, ATP luminescence).
`Cc1cc2c(C(N)=O)cccc2n1-c1nc2c(c(NCc3ccccc3)n1)CCCN2` gave an IC50 of 1.3 µM (KMS-11; cell growth or viability; 72 h).
For `COc1ccc(Nc2ncnc3c2ncn3Cc2ccc(C(=O)Nc3ccccc3N)cc2)cc1`, the IC50 was 16.8 µM (HEL; cell growth or viability, MTT; 72 h).
`O=C(CSc1nc2ccccc2s1)N/N=C/c1ccc(OCC(=O)Nc2cccc([N+](=O)[O-])c2)cc1` gave an IC50 of > 100 µM (HEL 299; cell growth or viability, MTS; 72 h).
With `OCc1ccc(-c2nn(Cc3ccccn3)c3ccccc23)o1` the IC50 was > 46 µM (CC-LP-1; cell growth or viability, ATP luminescence).
`COc1cccc2c1C(=O)c1c(O)c3c(c(O)c1C2=O)C[C@@](O)(C(=O)CO)C[C@@H]3O[C@H]1C[C@H](N)[C@H](O)[C@H](C)O1` gave an IC50 of 22.5 µM (H69AR; cell growth or viability, MTT; 75 h).
`COC(=O)c1cc(C(C)=NNc2nc(-c3ccc4c(c3)OCCCO4)cs2)ccc1O` gave an IC50 of 231 µM (HSF; cell growth or viability, MTT; 96 h).
For `COc1ccc(Nc2ncnc3c2ncn3Cc2ccc(C(=O)NO)cc2)cc1`, the IC50 was 0.87 µM (NB-4; cell growth or viability, MTT; 72 h).
`CS(=O)(=O)NCCCCN=C=S` gave an IC50 of 42.9 µM (HDFa; cell growth or viability, MTT; 24 h).
For `CN1CCC(NC2CCc3[nH]c4c(C(N)=O)ccc(-c5ccccc5Cl)c4c3C2)CC1` (centres unmarked), the IC50 was 0.018 µM (BGC-823; cell growth or viability; 96 h).
`COc1cc([C@@H]2c3cc4c(cc3[C@@H](O[C@@H]3O[C@@H]5CO[C@@H](C)O[C@H]5[C@H](O)[C@H]3O)[C@H]3COC(=O)[C@H]23)OCO4)cc(OC)c1O` gave an IC50 of > 10 µM (HEL 299; cell growth or viability, MTS; 72 h).
For `O=c1[nH]cc(F)c(=O)[nH]1`, the IC50 was 76.9 µM (HSF; cell growth or viability, MTT; 48 h).
For `CN(C)CCNC(=O)c1cccn2c(=O)c3cc4ccccc4cc3nc12`, the IC50 was 36.3 µM (SNU-449; cell growth or viability, imaging; 72 h).
For `NCc1ccc(-c2nn(Cc3ccncc3)c3ccccc23)o1`, the IC50 was > 46 µM (CC-LP-1; cell growth or viability, ATP luminescence).
`C(=N\Nc1cc(N/N=C/c2ccc3ccccc3n2)ncn1)/c1ccc2ccccc2n1` has an IC50 of 12.3 µM (BGC-823; cell growth or viability, MTT; 48 h).
`CNC(=O)c1cc(Oc2ccc(NC(=O)Nc3ccc(Cl)c(C(F)(F)F)c3)cc2)ccn1` has an IC50 of 6.37 µM (SNU-449; cell growth or viability, imaging; 72 h).
`CCC(=CCc1c(O)cc2c(c1O)C(=O)C[C@H](c1ccccc1O)O2)CC` gave an IC50 of 37.4 µM (HeLa; cell growth or viability, MTT; 48 h).
For `CNC(=O)c1cc(Oc2ccc(NC(=O)Nc3ccc(Cl)c(C(F)(F)F)c3)cc2)ccn1`, the IC50 was 6.08 µM (BGC-823; cell growth or viability, MTT; 48 h).
The IC50 of `OCc1ccc(-c2nn(Cc3ccccn3)c3cccnc23)o1` is reported as > 46 µM (CC-LP-1; cell growth or viability, ATP luminescence).
For `O=C(CSc1nc2ccccc2s1)N/N=C/c1ccc(OCC(=O)Nc2cccc(Cl)c2)cc1`, the IC50 was > 100 µM (HEL 299; cell growth or viability, MTS; 72 h).
`O=C(NO)c1ccc(Cn2cnc3c(Nc4cccc([N+](=O)[O-])c4)ncnc32)cc1` has an IC50 of 0.58 µM (NB-4; cell growth or viability, MTT; 72 h).
The IC50 of `OCc1ccc(-c2nn(Cc3cccnc3)c3ccccc23)o1` is reported as ~46 µM (CC-LP-1; cell growth or viability, ATP luminescence).
`C(=N\Nc1cc(N/N=C/c2cccc3cccnc23)ncn1)/c1cccc2cccnc12` gave an IC50 of 26.8 µM (BGC-823; cell growth or viability, MTT; 48 h).
`O=C(NO)c1ccc(Cn2cnc3c(Nc4ccc(Br)cc4F)ncnc32)cc1` has an IC50 of 2.46 µM (HEL; cell growth or viability, MTT; 72 h).
`Cc1cc(NS(=O)(=O)c2ccc(NC(=O)/C(C#N)=C/c3ccc(N4CCOCC4)cc3)cc2)no1` has an IC50 of > 200 µM (HSF; cell growth or viability, MTT; 48 h).
The IC50 of `Nc1ccccc1NC(=O)c1ccc(Cn2cnc3c(Nc4ccc(Br)cc4F)ncnc32)cc1` is reported as 17 µM (HEL; cell growth or viability, MTT; 72 h).
The IC50 of `NCc1ccc(-c2nn(Cc3ccccc3)c3ccccc23)o1` is reported as > 46 µM (CC-LP-1; cell growth or viability, ATP luminescence).
With `O=C(NO)c1ccc(Cn2cnc3c(Nc4ccc(Cl)cc4)ncnc32)cc1` the IC50 was 0.41 µM (NB-4; cell growth or viability, MTT; 72 h).
For `Cc1cc(NS(=O)(=O)c2ccc(NC(=O)/C(C#N)=C/c3ccc(N4CCCCC4)cc3)cc2)no1`, the IC50 was > 200 µM (HSF; cell growth or viability, MTT; 48 h).
